The target of experiment [1] is T1, Replicase polyprotein 1ab (Severe acute respiratory syndrome coronavirus, UniProt P0C6X7). Put plainly: Inhibition of ATPase activity of SCV helicase assessed as phosphate release by colorimetric assay. The essentials:
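Purified SCV NTPase/helicase (400 nM in 50 mM Tris/HCl pH 6.6) preincubated with compounds for 5 min at rt. Stopped with malachite green/molybdate reagent in 1 M HCl. A620 read after 5 min, with phosphate from a standard curve.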

Experiment [2] has as its target T1, Replicase polyprotein 1ab. Description: Inhibition of SCV helicase assessed as duplex-DNA unwinding by FRET based assay. The essentials: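 Substrate was 25-bp dsDNA with a 20-dT 5′-overhang. SCV helicase (150 nM in 20 mM HEPES pH 7.4) preincubated with compounds for 5 min at rt. Started with 5X reaction solution (5 mM MgCl2, 45 mM ATP, 25 mM DTT, 100 nM dsDNA substrate as 5X concentrations), then 2 min at 37 °C. Stopped with EDTA plus unmodified trap oligomer, with FRET read-out.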

We go through 3 compounds from BindingDB's records for doi:10.1016/j.bmcl.2009.02.010 (Konkuk University, 2009).

In general, IC50 refers to the midpoint of a concentration-inhibition curve. With `O=C(O)C(=O)CC(=O)c1ccccc1OCc1ccccc1`, the IC50 in experiment [1] and in experiment [2] was more than 50 µM throughout.

For the compound `O=C(O)C(=O)CC(=O)c1ccc(OCc2ccc(Cl)cc2)cc1` [4-(4-(4-chlorobenzyloxy)phenyl)-2-hydroxy-4-oxobut-2-enoic acid], the half-inhibitory concentration (IC50) in experiment [1] and in experiment [2] was more than 50 µM each time.

Turning to `O=C(O)C(=O)CC(=O)c1cccc(OCc2ccccc2)c1`, the IC50 in experiment [1] and in experiment [2] was more than 50 µM in each case.
